# Assay results reported in PMC6392825 (ChemistryOpen, 2019).
# Key:
# HT‐29 [1] = assay: Cell growth inhibition, protein content; assay type: cell-based; settings: Homo sapiens, HT-29, 72 h, read-out: IC50 SRB
# Summary of the method: (§1)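 Cell lines from ATCC, grown in DMEM+glutamax with 1% NEAA, 1% P/S and 10% FBS at 37 °C, 10% CO2. Seeded at 20000 cells/well for 24 h, then exposed to test compound (25 mM DMSO stock) for three days. Fixed with cold TCA for 1 h at 4 °C, stained 30 min with 0.4% SRB in 1% acetic acid, dissolved in 10 mM Tris, A490. Triplicate; IC50 given as mean ± SD combined with MTT data (n ≥ 3).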
# Caco‐2 [2] = assay: Cytotoxicity, mitochondrial activity; assay type: cell-based; settings: Homo sapiens, Caco-2, 72 h, read-out: IC50 MTT
# Summary of the method: (§2)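 Seeded at 20000 cells/well in DMEM and grown 24 h at 37 °C, 10% CO2. Medium was then replaced with serum-free medium holding test compound (25 mM DMSO stock) at various concentrations for 72 h, in triplicate; doxorubicin was the positive control. MTT (5 mg/mL stock in PBS) added for 2 h, formazan dissolved in DMSO, A570. IC50 derived from % surviving cells, reported as mean ± SD combined with SRB data.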
# Caco‐2 [3] = assay: Cell growth inhibition, protein content; assay type: cell-based; settings: Homo sapiens, Caco-2, 72 h, read-out: IC50 SRB
# Summary of the method: as §1
# EA.hy926 [4] = assay: Intracellular ROS assay; assay type: cell-based; settings: for activity at 1 µM / activity at 10 µM: Homo sapiens, EA.hy 926, read-out: Intracellular ROS, percentage compared to the untreated control cells (ROS/SRB)
# Summary of the method: (§3)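 Cells seeded at 20000/well and grown 24 h at 37 °C, 10% CO2, then treated with test compound at 10 and 1 μM in serum-free medium. NAC and doxorubicin served as controls. After a PBS wash, cells were loaded with 20 μM DCFH-DA for 30 min, washed, and held 1 h in phenol red-free DMEM. Fluorescence read at ex 485/em 535 nm and normalized to SRB in the same well. Reported as % of untreated control, n ≥ 3, two-tailed t-test with unequal variances.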
# HepG2 [5] = assay: Intracellular ROS assay; assay type: cell-based; settings: for change of intracellular ROS in words: HepG2, vs untreated control, 10 and 1 μM; for activity at 1 µM / activity at 10 µM: Homo sapiens, HepG2, read-out: Intracellular ROS, percentage compared to the untreated control cells (ROS/SRB)
# Summary of the method: as §3
# HT‐29 [6] = assay: Intracellular ROS assay; assay type: cell-based; settings: for change of intracellular ROS in words: HT‐29, vs untreated control, 10 and 1 μM; for activity at 1 µM / activity at 10 µM: Homo sapiens, HT-29, read-out: Intracellular ROS, percentage compared to the untreated control cells (ROS/SRB)
# Summary of the method: as §3
# CHO‐K1 = assay: Intracellular ROS assay; assay type: cell-based, Chinese hamster; settings: CHO‐K1, vs untreated control, 10 and 1 μM
# Summary of the method: as §3
# EA.hy926 [7] = assay: Cytotoxicity, mitochondrial activity; assay type: cell-based; settings: Homo sapiens, EA.hy 926, 72 h, read-out: IC50 MTT
# Summary of the method: as §2
# HT‐29 [8] = assay: Cytotoxicity, mitochondrial activity; assay type: cell-based; settings: Homo sapiens, HT-29, 72 h, read-out: IC50 MTT
# Summary of the method: as §2
# [9] = Water solubility, shake flask method, 0.1 M phosphate buffer pH 6.8; assay type: physicochemical; settings: 37 °C, pH 6.8, aqueous buffer, thermodynamic from solid
# HepG2 [10] = assay: Cell growth inhibition, protein content; assay type: cell-based; settings: Homo sapiens, HepG2, 72 h, read-out: IC50 SRB
# Summary of the method: as §1
# EA.hy926 [11] = assay: Cell growth inhibition, protein content; assay type: cell-based; settings: Homo sapiens, EA.hy 926, 72 h, read-out: IC50 SRB
# Summary of the method: as §1
# Caco‐2 [12] = assay: Intracellular ROS assay; assay type: cell-based; settings: for activity at 1 µM / activity at 10 µM: Homo sapiens, Caco-2, read-out: Intracellular ROS, percentage compared to the untreated control cells (ROS/SRB); for change of intracellular ROS in words: Caco‐2, vs untreated control, 10 and 1 μM
# Summary of the method: as §3
# HepG2 [13] = assay: Cytotoxicity, mitochondrial activity; assay type: cell-based; settings: Homo sapiens, HepG2, 72 h, read-out: IC50 MTT
# Summary of the method: as §2
# [14] = Chemical antioxidant capacity, FRAP assay
SMILES,IC50 (Caco‐2 [3]) [µM],solubility at 90 min [9] [µM],solubility at 24 h [9] [µM],IC50 (HepG2 [10]) [µM],IC50 (HT‐29 [1]) [µM],IC50 (Caco‐2 [2]) [µM],activity at 1 µM (EA.hy926 [4]) [%],activity at 10 µM (EA.hy926 [4]) [%],activity at 1 µM (HepG2 [5]) [%],activity at 10 µM (HepG2 [5]) [%],activity at 1 µM (HT‐29 [6]) [%],activity at 10 µM (HT‐29 [6]) [%],IC50 (EA.hy926 [7]) [µM],IC50 (HT‐29 [8]) [µM],IC50 (EA.hy926 [11]) [µM],activity at 1 µM (Caco‐2 [12]) [%],activity at 10 µM (Caco‐2 [12]) [%],IC50 (HepG2 [13]) [µM],FRAP (Trolox equivalent per μM) [14] [Trolox equivalent per μM],FRAP (curcumin equivalent per μM) [14],further results
"COc1cc(/C=C/C(=O)/C=C(O)/C=C/c2ccc[nH]2)ccc1O [3 f, (1E,4Z,6E)‐5‐Hydroxy‐1‐(4‐hydroxy‐3‐methoxyphenyl)‐7‐(1H‐pyrrol‐2‐yl)hepta‐1,4,6‐trien‐3‐one]",15.9 ± 2,20.9 ± 1.7,18.3 ± 0.4,7.1 ± 0.2,36.1 ± 2.3,17.1 ± 0.4,125 ± 9.7,132 ± 12.7,98.9 ± 2.9,216 ± 13.7,117 ± 10.5,109 ± 2.6,45.6 ± 0.9,33.9 ± 0.4,33.8 ± 1.4,125 ± 3.5,147 ± 12,31.7 ± 0.6,0.56,0.54 curcumin equivalent per μM,"change of intracellular ROS in words (HepG2 [5]): significantly increased ROS production; change of intracellular ROS in words (HT‐29 [6]): higher ROS signal; change of intracellular ROS in words (CHO‐K1): significantly increased ROS; antioxidant activity in words, FRAP [14]: comparable to ascorbic acid"
"O=C(/C=C(O)/C=C/c1ccccn1)/C=C/c1c[nH]c2ccccc12 [3 j, (1E,4Z,6E)‐5‐Hydroxy‐1‐(1H‐indol‐3‐yl)‐7‐(pyridin‐2‐yl)hepta‐1,4,6‐trien‐3‐one]",40.2 ± 1.9,10.7 ± 0.4,7.9 ± 0.2,34 ± 2.8,46 ± 3,35.5 ± 0.4,90.8 ± 2.4,111 ± 3.5,92.6 ± 6.5,96.6 ± 5.9,114 ± 15.5,102 ± 6.4,1.4 ± 0.2,33.8 ± 3.5,3.7 ± 0.2,98.2 ± 2.6,84.9 ± 7,38.9 ± 0.8,0.16,0.15 curcumin equivalent per μM,
"COc1cc(/C=C/C(=O)CC(=O)/C=C/c2ccc(O)c(OC)c2)ccc1O [Cur, curcumin, reference compound]",39.1 ± 0.1,2.7 ± 0.1,,22.1 ± 2.6,52.3 ± 3.8,47.6 ± 1.5,100 ± 7.7,97.6 ± 5.7,90.8 ± 12,101 ± 8.8,106 ± 8.4,86.5 ± 4.5,46.8 ± 0.7,43.4 ± 4.6,58.4 ± 4.2,131 ± 3.6,115 ± 7.2,25.3 ± 0.9,1.00,,
"COc1cccc2c1C(=O)c1c(O)c3c(c(O)c1C2=O)C[C@@](O)(C(=O)CO)C[C@@H]3O[C@H]1C[C@H](N)[C@H](O)[C@H](C)O1 [Dox, doxorubicin, reference compound]",9.2 ± 0.5,,,1.3 ± 0.3,2.7 ± 0.1,13 ± 0.5,108 ± 6.2,125 ± 5.1,100 ± 4.1,119 ± 4.2,116 ± 1.7,126 ± 1.8,4.1 ± 0.1,4.8 ± 0.1,3.4 ± 0.4,121 ± 9.4,112 ± 3.9,1.8 ± 0.1,,,"change of intracellular ROS in words (EA.hy926 [4]; EA.hy926, vs untreated control, 10 and 1 μM): significant increase in ROS generation; change of intracellular ROS in words (HepG2 [5]): significant increase in ROS generation; change of intracellular ROS in words (HT‐29 [6]): significant increase in ROS generation; change of intracellular ROS in words (CHO‐K1): significant increase in ROS generation; change of intracellular ROS in words (Caco‐2 [12]): significant increase in ROS generation"

# Further molecules by falling IC50 (Caco‐2 [3]), results first:
IC50 (Caco‐2 [3]) [µM],solubility at 90 min [9] [µM],solubility at 24 h [9] [µM],IC50 (HepG2 [10]) [µM],SMILES,IC50 (HT‐29 [1]) [µM],IC50 (Caco‐2 [2]) [µM],activity at 1 µM (EA.hy926 [4]) [%],activity at 10 µM (EA.hy926 [4]) [%],activity at 1 µM (HepG2 [5]) [%],activity at 10 µM (HepG2 [5]) [%],activity at 1 µM (HT‐29 [6]) [%],activity at 10 µM (HT‐29 [6]) [%],IC50 (EA.hy926 [7]) [µM],IC50 (HT‐29 [8]) [µM],IC50 (EA.hy926 [11]) [µM],activity at 1 µM (Caco‐2 [12]) [%],activity at 10 µM (Caco‐2 [12]) [%],IC50 (HepG2 [13]) [µM],FRAP (Trolox equivalent per μM) [14] [Trolox equivalent per μM],FRAP (curcumin equivalent per μM) [14],further results
47.5 ± 0.2,8.1 ± 0.1,9.6 ± 0.8,54.1 ± 1,"O=C(/C=C(O)/C=C/c1ccc2ccccc2n1)/C=C/c1c[nH]c2ccccc12 [3 k, (1E,4Z,6E)‐5‐Hydroxy‐1‐(1H‐indol‐3‐yl)‐7‐(quinolin‐2‐yl)hepta‐1,4,6‐trien‐3‐one]",43.8 ± 0.9,44.7 ± 2.1,120 ± 9.2,126 ± 5.6,156 ± 13,197 ± 24.6,112 ± 10.8,116 ± 7.1,38.3 ± 1.7,42 ± 2,53.2 ± 1.3,162 ± 21.7,168 ± 28.1,56.2 ± 1.6,0.20,0.19 curcumin equivalent per μM,
18.7 ± 1.2,8.8 ± 0.4,7.7 ± 0.7,> 75,"COc1cc(/C=C/c2cc(/C=C/c3cccnc3)[nH]n2)ccc1O [4 a, 2‐Methoxy‐4‐{(E)‐2‐[5‐((E)‐2‐(pyridin‐3‐yl)vinyl)‐1H‐pyrazol‐3‐yl]vinyl}phenol]",24 ± 1.6,53.7 ± 6.1,,97.3 ± 7.3,88.4 ± 6.3,83.1 ± 5.5,61.3 ± 6.9,84.8 ± 3.8,18.5 ± 1.3,> 75,60.7 ± 0.7,79.1 ± 8.8,86.7 ± 2,11.2 ± 0.1,0.57,0.55 curcumin equivalent per μM,"change of intracellular ROS in words (HT‐29 [6]): significantly decreased ROS signal; change of intracellular ROS in words (Caco‐2 [12]): significantly decreased ROS production; antioxidant activity in words, FRAP [14]: comparable to ascorbic acid"
10.1 ± 0.5,12.2 ± 0.3,12 ± 0.7,9.8 ± 0.3,"O=C(/C=C(O)/C=C/c1ccc[nH]1)/C=C/c1c[nH]c2ccccc12 [3 l, (1E,4Z,6E)‐5‐Hydroxy‐1‐(1H‐indol‐3‐yl)‐7‐(1H‐pyrrol‐2‐yl)hepta‐1,4,6‐trien‐3‐one]",10 ± 0.1,6.5 ± 0.2,438 ± 46.1,826 ± 22.7,600 ± 61.8,998 ± 60.2,152 ± 8.8,558 ± 96.3,3.3 ± 0.1,10.5 ± 0.1,4.2 ± 0.3,410 ± 31.9,767.2 ± 4.1,16.5 ± 0.4,0.29,0.27 curcumin equivalent per μM,
5.7 ± 0.2,1.27,1.25,10.8 ± 1.6,"O=C(/C=C(O)/C=C/c1cccs1)/C=C/c1c[nH]c2ccccc12 [3 m, (1E,4Z,6E)‐5‐Hydroxy‐1‐(1H‐indol‐3‐yl)‐7‐(thiophen‐2‐yl)hepta‐1,4,6‐trien‐3‐one]",4.8 ± 0.3,0.5 ± 0.3,344 ± 7.1,322 ± 9.6,318 ± 13.2,424 ± 28.4,247 ± 15.5,337 ± 22,4.4 ± 0.4,6.9,8.6 ± 0.5,238 ± 5.5,295 ± 11.1,4.7 ± 0.2,0.10,0.09 curcumin equivalent per μM,
